Results on ten compounds are retold here after ChEMBL document CHEMBL1125680, “Quinazolinone cholecystokinin-B receptor ligands” (J Med Chem, 1991).

One assay addresses T1, Gastrin/cholecystokinin type B receptor (Mus musculus) (UniProt P56481).
T1 sequence (whole entry): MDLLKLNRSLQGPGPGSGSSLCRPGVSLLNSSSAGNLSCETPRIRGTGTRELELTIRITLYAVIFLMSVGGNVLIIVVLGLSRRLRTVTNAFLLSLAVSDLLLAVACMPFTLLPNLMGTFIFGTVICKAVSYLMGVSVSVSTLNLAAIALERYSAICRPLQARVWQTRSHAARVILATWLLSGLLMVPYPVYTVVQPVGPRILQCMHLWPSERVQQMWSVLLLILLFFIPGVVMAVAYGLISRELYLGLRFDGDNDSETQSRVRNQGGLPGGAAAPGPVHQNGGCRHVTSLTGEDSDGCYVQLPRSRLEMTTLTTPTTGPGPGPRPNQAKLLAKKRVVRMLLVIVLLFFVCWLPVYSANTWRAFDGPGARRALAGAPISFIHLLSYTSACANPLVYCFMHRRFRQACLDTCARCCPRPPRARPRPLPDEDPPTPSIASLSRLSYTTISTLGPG
As to the kind of experiment: Inhibition of [125I]-labeled CCK-8 sulfate binding to cholecystokinin type B receptor in mouse brain membranes. It is filed as cell membranes. The note with it: Membrane, concentration not given here. The method, boiled down:
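Mouse brain membranes as the CCK-B receptor source, with 125I-labelled CCK-8 sulfate as the radioligand, following the Chang and Lotti method.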
In the case of `O=c1c2ccccc2nc(CCc2c[nH]c3ccccc23)n1-c1ccccc1F`, the inhibition (usually the change of the read-out against control, counted positive when it falls) stood at 75%. On the same count and under the same terms, the figure for `O=c1c2ccccc2nc(CCc2c[nH]c3ccccc23)n1-c1ccccc1Cl` is 44%; for `O=c1c2ccccc2nc(CCc2c[nH]c3ccccc23)n1-c1ccccc1C(F)(F)F` it is 35%; for `COc1ccccc1-n1c(CCc2c[nH]c3ccccc23)nc2ccccc2c1=O` it is 74%.

A further assay has as its target T2, Cholecystokinin receptor type A (Rattus norvegicus) (UniProt P30551).
T2 sequence (whole entry): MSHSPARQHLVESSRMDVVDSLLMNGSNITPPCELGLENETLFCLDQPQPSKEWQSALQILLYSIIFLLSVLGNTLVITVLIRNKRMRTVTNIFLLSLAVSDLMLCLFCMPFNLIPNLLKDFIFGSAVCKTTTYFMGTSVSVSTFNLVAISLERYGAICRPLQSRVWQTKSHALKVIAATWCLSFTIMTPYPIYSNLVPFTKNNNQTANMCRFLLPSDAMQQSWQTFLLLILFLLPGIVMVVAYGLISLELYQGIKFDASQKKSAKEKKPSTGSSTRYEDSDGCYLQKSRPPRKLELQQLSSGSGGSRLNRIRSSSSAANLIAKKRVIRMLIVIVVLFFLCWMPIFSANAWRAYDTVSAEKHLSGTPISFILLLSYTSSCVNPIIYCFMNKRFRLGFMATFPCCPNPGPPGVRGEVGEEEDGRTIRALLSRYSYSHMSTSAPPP
As to the kind of experiment: Inhibition of [3H]-labeled L-364,718 binding to Cholecystokinin type A receptor in rat pancreas. To be noted: concentration not given here.
`CCc1cccc(-n2c(CCc3c[nH]c4ccc(Br)cc34)nc3ccccc3c2=O)c1`: the inhibition is -5%. Still for that read-out and setting: the figure for `O=c1c2ccccc2nc(CCc2c[nH]c3ccccc23)n1-c1cccc(C(F)(F)F)c1` is 6%; for `CC(C)Oc1cccc(-n2c(CCc3c[nH]c4ccc(Br)cc34)nc3ccccc3c2=O)c1` it is -6%; for `COc1cccc(-n2c(CCc3c[nH]c4ccc(Br)cc34)nc3ccccc3c2=O)c1` it is 5%.

A further assay concerns the target T3, Gastrin/cholecystokinin type B receptor (Mus musculus, UniProt P56481).
T3 sequence (P56481 whole entry): T1 sequence (whole entry)
As to the kind of experiment: Inhibition of [125I]CCK-8 sulfate binding to cholecystokinin type B receptor in mouse brain membranes.
Conditions: not given
It is filed as cell membranes.
`CCCOc1cccc(-n2c(CCc3c[nH]c4ccc(Br)cc34)nc3ccccc3c2=O)c1`: the IC50 (commonly the concentration at which inhibition is half-maximal) came to 58 nM. The compound `O=c1c2ccccc2nc(CCc2c[nH]c3ccc(Br)cc23)n1-c1cccc(OC2CCCC2)c1` yielded an IC50 of 67 nM. `O=c1c2ccccc2nc(CCc2c[nH]c3ccccc23)n1-c1cccc(C(F)(F)F)c1`: the IC50 was found to be 480 nM.
